Experimental findings from ChEMBL document CHEMBL3588826, “Chimeric derivatives of functionalized amino acids and α-aminoamides: compounds with anticonvulsant activity in seizure models and inhibitory actions on central, peripheral, and cardiac isoforms of voltage-gated sodium channels” (Bioorg Med Chem, 2015) are described below.

Calls of active or inactive are those of the source. No cut-off for these calls is given here.

Assay type in all cases: cell-based
Assay [1] is described as follows: Inhibition of voltage-gated sodium channel in mouse CAD cells assessed as transition of channels to slow-inactivated state measured at +20 mV by whole cell patch-clamp electrophysiology. The essentials:
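CAD cells were grown in Ham's F12/DMEM with 10% FBS at 37 °C and 5% CO2, then recorded by whole-cell voltage clamp at room temperature. A concentration range of compound was tested versus 0.1% DMSO. Slow inactivation was measured at −50 and +20 mV, and IC50 was derived from concentration-response curves.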

Assay [2] deals with Sodium channel protein type 9 subunit alpha (Homo sapiens) (UniProt Q15858). In words: Frequency-dependent inhibition of human Nav1.7 expressed in HEK293 cells assessed as current amplitude at 10 uM by whole cell patch-clamp electrophysiology. The essentials: (§1)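 Stable HEK293 lines expressing hNav1.1, rNav1.3, hNav1.7 or hNav1.5 were recorded by whole-cell voltage clamp at room temperature, with 10 μM compound versus 0.1% DMSO. A 30-pulse train was applied, and the read-out was the fraction of current remaining at the last pulse normalized to the first. Nav1.5 used hyperpolarized protocols.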
Sodium channel protein type 9 subunit alpha (Homo sapiens), sequence (Q15858 whole entry, looked up): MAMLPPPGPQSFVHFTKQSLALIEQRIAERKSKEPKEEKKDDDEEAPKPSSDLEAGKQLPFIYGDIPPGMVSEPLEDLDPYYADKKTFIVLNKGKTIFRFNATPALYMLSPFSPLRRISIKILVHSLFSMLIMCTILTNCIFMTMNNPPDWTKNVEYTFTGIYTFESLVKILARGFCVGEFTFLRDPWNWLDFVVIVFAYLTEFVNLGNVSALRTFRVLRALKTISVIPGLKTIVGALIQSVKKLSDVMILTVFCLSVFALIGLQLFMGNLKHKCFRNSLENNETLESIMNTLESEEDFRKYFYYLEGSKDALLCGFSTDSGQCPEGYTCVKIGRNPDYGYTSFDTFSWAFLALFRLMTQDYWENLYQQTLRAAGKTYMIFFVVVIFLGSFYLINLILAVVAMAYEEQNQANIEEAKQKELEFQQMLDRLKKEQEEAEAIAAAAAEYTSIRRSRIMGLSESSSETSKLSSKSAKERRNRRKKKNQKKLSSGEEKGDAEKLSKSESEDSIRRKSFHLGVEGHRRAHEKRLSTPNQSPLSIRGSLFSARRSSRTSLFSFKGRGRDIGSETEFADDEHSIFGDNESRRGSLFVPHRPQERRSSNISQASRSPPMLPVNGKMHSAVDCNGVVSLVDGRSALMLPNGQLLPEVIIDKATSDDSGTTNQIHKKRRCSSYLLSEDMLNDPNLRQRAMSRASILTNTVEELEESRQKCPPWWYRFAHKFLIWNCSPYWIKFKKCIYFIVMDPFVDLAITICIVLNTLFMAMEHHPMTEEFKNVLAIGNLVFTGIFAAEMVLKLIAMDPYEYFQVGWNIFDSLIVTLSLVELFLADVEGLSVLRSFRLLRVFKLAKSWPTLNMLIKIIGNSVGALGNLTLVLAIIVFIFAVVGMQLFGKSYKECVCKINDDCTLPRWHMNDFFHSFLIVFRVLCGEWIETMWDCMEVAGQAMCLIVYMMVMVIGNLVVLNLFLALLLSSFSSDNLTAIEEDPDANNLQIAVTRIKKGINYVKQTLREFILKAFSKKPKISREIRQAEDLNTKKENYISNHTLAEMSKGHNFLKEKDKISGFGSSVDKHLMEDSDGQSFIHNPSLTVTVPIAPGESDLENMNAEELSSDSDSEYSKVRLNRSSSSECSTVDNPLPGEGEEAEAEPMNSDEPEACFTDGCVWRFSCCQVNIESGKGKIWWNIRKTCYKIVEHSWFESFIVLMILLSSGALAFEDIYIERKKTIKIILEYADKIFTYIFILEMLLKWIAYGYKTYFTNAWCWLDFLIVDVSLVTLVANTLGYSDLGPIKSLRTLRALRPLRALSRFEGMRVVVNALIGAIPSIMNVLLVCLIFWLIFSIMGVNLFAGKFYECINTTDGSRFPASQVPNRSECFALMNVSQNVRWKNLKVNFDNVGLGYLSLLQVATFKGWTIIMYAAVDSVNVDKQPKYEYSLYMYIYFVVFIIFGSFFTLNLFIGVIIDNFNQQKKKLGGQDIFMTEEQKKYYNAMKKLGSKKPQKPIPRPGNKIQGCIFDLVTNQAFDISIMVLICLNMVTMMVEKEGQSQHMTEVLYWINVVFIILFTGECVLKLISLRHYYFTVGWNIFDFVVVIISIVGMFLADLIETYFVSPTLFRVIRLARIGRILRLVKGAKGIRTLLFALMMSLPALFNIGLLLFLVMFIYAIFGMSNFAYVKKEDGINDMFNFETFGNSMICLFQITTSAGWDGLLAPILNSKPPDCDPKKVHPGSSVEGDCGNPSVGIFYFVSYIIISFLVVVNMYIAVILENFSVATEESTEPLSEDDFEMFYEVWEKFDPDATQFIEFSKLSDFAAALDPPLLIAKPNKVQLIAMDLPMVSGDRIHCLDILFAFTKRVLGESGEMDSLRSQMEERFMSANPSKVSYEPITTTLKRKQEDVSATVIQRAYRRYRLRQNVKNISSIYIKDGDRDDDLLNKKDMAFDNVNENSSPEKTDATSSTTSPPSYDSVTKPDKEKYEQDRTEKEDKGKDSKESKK
(In general: The patch-clamp technique gives a direct electrical read-out from membranes.)

Assay [3] addresses Sodium channel protein type 3 subunit alpha (Rattus norvegicus) (UniProt P08104). In words: Frequency-dependent inhibition of rat Nav1.3 expressed in HEK293 cells assessed as current amplitude at 10 uM by whole cell patch-clamp electrophysiology. The essentials:
as §1

In assay [4] the target is Sodium channel protein type 1 subunit alpha (Homo sapiens) (UniProt P35498). In words: Inhibition of human Nav1.1 expressed in HEK293 cells assessed as half-maximal voltage for steady state fast-inactivation at 10 uM by whole cell patch-clamp electrophysiology (reference value: -64.11 +/-3.63 mV).
The nature of assay [5]: Inhibition of voltage-gated sodium channel in mouse CAD cells assessed as transition of channels to slow-inactivated state measured at -50 mV by whole cell patch-clamp electrophysiology. The essentials:
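CAD cells were grown in Ham's F12/DMEM with 10% FBS at 37 °C and 5% CO2, with native Na+ currents mostly from Nav1.7. Whole-cell voltage clamp at room temperature across a range of concentrations against 0.1% DMSO. IC50 for induction of slow inactivation was taken from concentration-response curves at −50 mV (also at +20 mV).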

Sodium channel protein type 3 subunit alpha (Rattus norvegicus), sequence (P08104 whole entry): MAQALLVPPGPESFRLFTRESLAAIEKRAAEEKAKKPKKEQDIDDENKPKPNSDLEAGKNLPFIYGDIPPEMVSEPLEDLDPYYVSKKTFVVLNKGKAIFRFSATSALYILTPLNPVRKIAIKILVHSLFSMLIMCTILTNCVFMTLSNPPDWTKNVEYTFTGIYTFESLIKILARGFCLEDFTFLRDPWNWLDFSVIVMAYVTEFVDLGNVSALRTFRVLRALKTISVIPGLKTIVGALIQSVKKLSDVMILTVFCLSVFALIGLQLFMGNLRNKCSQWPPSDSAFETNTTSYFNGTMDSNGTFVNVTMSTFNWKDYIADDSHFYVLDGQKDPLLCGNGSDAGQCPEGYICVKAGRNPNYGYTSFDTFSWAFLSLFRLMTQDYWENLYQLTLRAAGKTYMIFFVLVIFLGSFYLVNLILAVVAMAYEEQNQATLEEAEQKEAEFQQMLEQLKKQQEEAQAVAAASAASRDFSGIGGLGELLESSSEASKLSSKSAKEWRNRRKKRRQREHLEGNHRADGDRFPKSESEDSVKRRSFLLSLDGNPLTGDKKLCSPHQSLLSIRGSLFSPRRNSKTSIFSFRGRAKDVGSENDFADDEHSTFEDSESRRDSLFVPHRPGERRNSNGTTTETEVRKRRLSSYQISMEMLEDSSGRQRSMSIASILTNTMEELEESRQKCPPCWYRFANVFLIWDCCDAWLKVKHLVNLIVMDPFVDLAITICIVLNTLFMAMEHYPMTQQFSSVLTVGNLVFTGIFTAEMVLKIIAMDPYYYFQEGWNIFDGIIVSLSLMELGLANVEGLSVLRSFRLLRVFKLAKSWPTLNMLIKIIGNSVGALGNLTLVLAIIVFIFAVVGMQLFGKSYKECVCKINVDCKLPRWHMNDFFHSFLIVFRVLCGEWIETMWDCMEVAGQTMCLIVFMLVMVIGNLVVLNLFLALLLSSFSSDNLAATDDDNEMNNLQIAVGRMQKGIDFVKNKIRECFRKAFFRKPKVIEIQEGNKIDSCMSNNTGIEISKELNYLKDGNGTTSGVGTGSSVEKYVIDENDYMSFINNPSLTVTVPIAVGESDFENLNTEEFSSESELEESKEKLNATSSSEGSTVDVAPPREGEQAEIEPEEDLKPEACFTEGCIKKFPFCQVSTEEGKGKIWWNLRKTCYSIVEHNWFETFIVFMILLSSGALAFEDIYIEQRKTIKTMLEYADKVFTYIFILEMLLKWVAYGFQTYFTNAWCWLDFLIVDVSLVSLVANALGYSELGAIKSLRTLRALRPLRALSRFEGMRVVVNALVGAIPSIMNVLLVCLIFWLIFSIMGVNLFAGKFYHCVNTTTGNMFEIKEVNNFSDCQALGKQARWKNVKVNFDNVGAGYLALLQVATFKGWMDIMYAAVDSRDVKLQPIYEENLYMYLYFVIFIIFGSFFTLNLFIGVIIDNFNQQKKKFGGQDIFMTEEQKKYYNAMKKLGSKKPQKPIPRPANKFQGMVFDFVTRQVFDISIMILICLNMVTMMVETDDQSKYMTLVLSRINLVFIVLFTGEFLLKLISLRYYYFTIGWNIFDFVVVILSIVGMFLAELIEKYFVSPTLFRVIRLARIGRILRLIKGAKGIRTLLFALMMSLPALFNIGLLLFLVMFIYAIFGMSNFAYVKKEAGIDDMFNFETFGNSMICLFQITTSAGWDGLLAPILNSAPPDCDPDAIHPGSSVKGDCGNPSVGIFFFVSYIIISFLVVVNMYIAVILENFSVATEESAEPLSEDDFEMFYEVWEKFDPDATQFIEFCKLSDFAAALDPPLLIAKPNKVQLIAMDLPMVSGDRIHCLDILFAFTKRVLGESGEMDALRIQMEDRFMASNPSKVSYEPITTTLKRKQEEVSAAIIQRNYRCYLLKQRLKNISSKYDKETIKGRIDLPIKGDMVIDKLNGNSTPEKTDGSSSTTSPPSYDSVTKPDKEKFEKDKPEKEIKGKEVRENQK

As a reminder, the IC50 is the concentration that gives 50% inhibition. As for `COC[C@@H](NC(C)=O)C(=O)NCc1ccc(Oc2cccc(OC(F)(F)F)c2)cc1`, the values for the IC50 in assay [1] and in assay [5] were 640 nM and 700 nM, respectively. Moreover, the inhibition result in assay [2] and in assay [3] was “inactive” in each case. Moreover, the V1/2 in assay [4] is -76.7 mV.
